According to ChEMBL document CHEMBL2202989, “New adamantane phenylalkylamines with σ-receptor binding affinity and anticancer activity, associated with putative antagonism of neuropathic pain” (J Med Chem, 2012):

Key:
BXPC-3 [1] = assay: Cell cycle arrest in human BxPC3 cells assessed as accumulation at G1 phase at 50 uM after 24 hrs using propidium iodide staining by FACS analysis (reference value: 41 %); format: functional
In short: (§1)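 Cells were plated 24 h before treatment and exposed for 24 h at final 0.5, 5, 15 and 50 μM in 0.5% DMSO, against vehicle-treated controls. Cells were then trypsinised and fixed in cold ethanol for 3 h at 4 °C. They were stained in a mix of RNase (200 μg/mL) and PI (1 mg/mL) for 45 min at room temperature in the dark. Flow cytometry used 488 nm excitation and 10 000 gated cells. Phase percentages were assigned from DNA content.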

BXPC-3 [2] = assay: Cell cycle arrest in human BxPC3 cells assessed as accumulation at G1 phase at 15 uM after 24 hrs using propidium iodide staining by FACS analysis (reference value: 41 %); format: functional; in short: as §1
Mus musculus = assay: Toxicity in SCID mouse assessed as mortality at 40 to 55 mg/kg, ip for 2 to 3 weeks; format: organism-based; set-up: route intraperitoneal; conditions: in vivo
In short: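 CD-1 (male and female) and SCID mice dosed ip at 40−55 mg/kg in 5% Tween 80 for chronic 2−3 week regimens. Deaths and body weight loss compared with vehicle (Tween 80 or Cremophor) and reference-drug groups. Weight loss, neurological, behavioral and dietary changes recorded as toxicity signs.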

SK-HEP1 = assay: Growth inhibition of human SKHEP1 cells after 48 hrs by SRB assay; format: functional; conditions: SK-HEP1, 48 h
In short: (§2)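 Cells grown in RPMI 1640 with 5% heat-inactivated FCS, 2 mM L-glutamine and antibiotics, 37 °C, 5% CO2. Seeded at 3500–30000 cells/well and left 24 h before dosing. DMSO solutions added at 10-fold dilutions from 100 to 0.01 μM for 48 h. Cells TCA-fixed and SRB-stained, absorbance read at 540 nm; GI50 derived against the time-zero plate.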

PC-3 [3] = assay: Growth inhibition of human PC3 cells after 48 hrs by SRB assay; format: functional; conditions: PC-3, 48 h; in short: as §2
DU-145 = assay: Growth inhibition of human DU145 cells after 48 hrs by SRB assay; format: functional; conditions: DU-145, 48 h; in short: as §2
[4] = Displacement of [3H]batrachotoxin benzoate from Na+ channel after 60 mins by liquid scintillation counting
In short: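 Na+ channel site 2 binding: vesicle preparation (150−500 μg protein) incubated 60 min with 20−25 nM [3H]BTX-B and 50 μg Leiurius quinquestriatus venom. Buffer was 130 mM choline chloride, 50 mM HEPES/Tris pH 7.4, glucose, MgSO4, KCl, BSA. Filtered on GF/C with cold washes; scintillation counting. Nonspecific binding defined with 250 μM veratridine.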

OVCAR-5 = assay: Antitumor activity against human OVCAR5 cells xenografted in SCID mouse assessed as bone metastasis at 55 mg/kg, ip administered 5 consecutive days in a week for two cycles measured after 2 cycles relative to control; format: functional; conditions: OVCAR-5, ip, route intraperitoneal, read-out: TGI
In short: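 SCID mice carried OVCAR5 xenografts (10^6 cells per inoculum), 16 mice (32 tumors) per group, with ip dosing in 5% Tween 80 from a tumor volume of about 100 mm3. Caliper volume was measured twice weekly and %ΔT/ΔC derived. At termination, primary tumors were weighed and secondary metastases were scored at axillary and bone sites (n = 7−8). Two-tailed t test.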

PC-3 [5] = assay: Antitumor activity against human PC3 cells xenografted in SCID mouse assessed as bone metastasis at 55 mg/kg, ip administered 5 consecutive days in a week for two cycles measured after 2 cycles relative to control; format: functional; conditions: route intraperitoneal
In short: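 PC3 xenografts were grown in SCID mice (10^6 cells per inoculum), 14 mice (28 tumors) per group, dosed ip from about 100 mm3. The test agent was given in 5% Tween 80; paclitaxel was given in Cremophor diluted in saline, with a vehicle of 1:1 ethanol/Cremophor diluted 1:3 in saline. Volume and %ΔT/ΔC were derived from caliper readings twice weekly. Occurrence of primary tumors and of axillary and bone metastases was scored (n = 7). Two-tailed t test.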

PC-3 [6] = assay: Induction of apoptosis in human PC3 cells assessed as cleaved caspase3 containing cells at 50 uM by antibody-based FACS analysis (reference value: 3.2%); format: functional
PC-3 [7] = assay: Induction of apoptosis in human PC3 cells assessed as total apoptotic death at 15 uM using annexin V/7-AAD by FACS analysis (reference value: 8 %); format: functional
In short: (§3)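 Cells plated 24 h before treatment, then exposed 24 h to 0.5, 5, 15 or 50 μM compound (final DMSO 0.5%); vehicle controls included. Cells scraped and stained with annexin V-FITC and 7-AAD for 15 min on ice in the dark. Flow cytometry with 488 nm excitation, 10,000 gated cells. Early apoptosis was annexin V+/7-AAD−, late was annexin V+/7-AAD+.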

PC-3 [8] = assay: Induction of apoptosis in human PC3 cells assessed as healthy cells at 15 uM using annexin V/7-AAD by FACS analysis (reference value: 91 %); format: functional
IGROV-1 [9] = assay: Induction of apoptosis in human IGROV1 cells assessed as total apoptotic death at 0.5 uM using annexin V/7-AAD by FACS analysis (reference value: 13 %); format: functional; in short: as §3
IGROV-1 [10] = assay: Induction of apoptosis in human IGROV1 cells assessed as late apoptosis at 15 uM using annexin V/7-AAD by FACS analysis (reference value: 5 %); format: functional
IGROV-1 [11] = assay: Induction of apoptosis in human IGROV1 cells assessed as early apoptosis at 5 uM using annexin V/7-AAD by FACS analysis (reference value: 9 %); format: functional
IGROV-1 [12] = assay: Induction of apoptosis in human IGROV1 cells assessed as healthy cells at 50 uM using annexin V/7-AAD by FACS analysis (reference value: 86 %); format: functional
BXPC-3 [13] = assay: Induction of apoptosis in human BxPC3 cells assessed as total apoptotic death at 50 uM using annexin V/7-AAD by FACS analysis (reference value: 18 %); format: functional; in short: as §3
BXPC-3 [14] = assay: Induction of apoptosis in human BxPC3 cells assessed as early apoptosis at 0.5 uM using annexin V/7-AAD by FACS analysis (reference value: 9 %); format: functional
PC-3 [15] = assay: Cell cycle arrest in human PC3 cells assessed as accumulation at >G2/M phase at 50 uM after 24 hrs using propidium iodide staining by FACS analysis (reference value: 6 %); format: functional
PC-3 [16] = assay: Cell cycle arrest in human PC3 cells assessed as accumulation at >G2/M phase at 5 uM after 24 hrs using propidium iodide staining by FACS analysis (reference value: 6 %); format: functional
PC-3 [17] = assay: Cell cycle arrest in human PC3 cells assessed as accumulation at S phase at 0.5 uM after 24 hrs using propidium iodide staining by FACS analysis (reference value: 42 %); format: functional
PC-3 [18] = assay: Cell cycle arrest in human PC3 cells assessed as accumulation at G1 phase at 15 uM after 24 hrs using propidium iodide staining by FACS analysis (reference value: 36 %); format: functional
IGROV-1 [19] = assay: Cell cycle arrest in human IGROV1 cells assessed as accumulation at >G2/M phase at 5 uM after 24 hrs using propidium iodide staining by FACS analysis (reference value: 21 %); format: functional; in short: as §1
[20] = read-out: LC50 (the source's name)

CN1CCN(CCCc2ccc(C(c3ccccc3)C34CC5CC(CC(C5)C3)C4)cc2)CC1 (centres undefined)
Activity (BXPC-3 [1]): 31% | Activity (BXPC-3 [2]): 32% | Activity (Mus musculus): Non-toxic | GI50 (SK-HEP1): 3.49 µM | TGI (SK-HEP1): 6.37 µM | CC50 (SK-HEP1; [20]): 0.00924 µM | GI50 (PC-3 [3]): 3.43 µM | TGI (PC-3 [3]): 6.72 µM | CC50 (PC-3 [3]; [20]): 0.01 µM | GI50 (DU-145): 3.77 µM | TGI (DU-145): 7.11 µM | CC50 (DU-145; [20]): 0.1 µM | IC50 [4]: > 1 µM | inhibition in vivo at 55 mg/kg (OVCAR-5): 25% | Activity (PC-3 [5]): 43% | Activity (PC-3 [6]): 4% | Activity (PC-3 [7]): 16% | Activity (PC-3 [8]): 71% | Activity (IGROV-1 [9]): 11% | Activity (IGROV-1 [10]): 20% | Activity (IGROV-1 [11]): 10% | Activity (IGROV-1 [12]): 26% | Activity (BXPC-3 [13]): 46% | Activity (BXPC-3 [14]): 10% | Activity (PC-3 [15]): 17% | Activity (PC-3 [16]): 6% | Activity (PC-3 [17]): 38% | Activity (PC-3 [18]): 25% | Activity (IGROV-1 [19]): 20%
